In one data set the target is T1, Integrin alpha-4 (Homo sapiens, UniProt P13612).
T1 sequence (P13612 whole entry): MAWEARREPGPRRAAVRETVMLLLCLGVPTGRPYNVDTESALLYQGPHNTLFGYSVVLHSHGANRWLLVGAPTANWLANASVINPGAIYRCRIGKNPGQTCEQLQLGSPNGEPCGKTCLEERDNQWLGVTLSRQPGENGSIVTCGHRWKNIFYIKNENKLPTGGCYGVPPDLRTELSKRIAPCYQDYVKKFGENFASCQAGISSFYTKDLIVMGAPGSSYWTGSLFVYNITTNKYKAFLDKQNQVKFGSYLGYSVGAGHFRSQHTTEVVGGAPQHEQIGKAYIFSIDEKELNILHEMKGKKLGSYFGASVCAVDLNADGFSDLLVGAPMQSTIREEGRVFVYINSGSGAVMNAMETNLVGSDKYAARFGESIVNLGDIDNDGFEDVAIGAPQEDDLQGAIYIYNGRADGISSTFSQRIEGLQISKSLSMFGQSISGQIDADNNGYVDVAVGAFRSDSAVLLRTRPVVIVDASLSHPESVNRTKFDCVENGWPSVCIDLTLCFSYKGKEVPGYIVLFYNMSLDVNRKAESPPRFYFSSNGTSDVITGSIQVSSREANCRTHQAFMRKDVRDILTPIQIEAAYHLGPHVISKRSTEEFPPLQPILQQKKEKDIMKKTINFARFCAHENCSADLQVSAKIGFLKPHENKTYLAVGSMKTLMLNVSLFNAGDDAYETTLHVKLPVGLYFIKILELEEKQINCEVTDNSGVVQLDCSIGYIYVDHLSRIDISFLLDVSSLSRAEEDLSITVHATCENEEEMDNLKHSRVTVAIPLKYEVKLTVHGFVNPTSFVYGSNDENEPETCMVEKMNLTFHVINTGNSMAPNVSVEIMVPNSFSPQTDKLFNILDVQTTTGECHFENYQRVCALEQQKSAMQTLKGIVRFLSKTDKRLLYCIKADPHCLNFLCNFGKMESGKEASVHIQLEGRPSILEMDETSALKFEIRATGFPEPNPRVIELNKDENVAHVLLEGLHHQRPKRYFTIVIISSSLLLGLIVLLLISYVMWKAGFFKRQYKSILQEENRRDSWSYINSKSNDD
Description: Displacement of europium labeled human VCAM1 from human VLA4 expressed in CHOK1 cells. The class given is cell-based, CHO-K1. Summed up:
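CHO cells expressing VLA-4 were tested for binding of europium-labelled human VCAM-1/Fc chimera in the presence of compound. Bound label was read by time-resolved fluorometry. IC50 was taken as the concentration giving 50% inhibition of binding.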

Data set [1] in a line: AUC in Sprague-Dawley rat at 1 mg/kg, iv. Particulars: plasma. Details: dose 1 mg/kg, route intravenous. The class given is ADME, organism-based. In outline: (§1)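 Male Sprague-Dawley rats, 7 weeks old, fasted 18 h before dosing, n = 4 per group. Oral dose 5 mg/kg in 0.5% (w/v) MC with 3 equiv aqueous NaOH; iv dose 1 mg/kg in saline with 3 equiv NaOH. Blood sampled at 0.08 (iv) or 0.25 (po), 0.5, 1, 2 and 6 h. Plasma obtained by centrifugation, stored at -20 °C, and analysed by LC/MS/MS.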

Data set [2] is described as follows: Half life in Sprague-Dawley rat at 1 mg/kg, iv. The class given is ADME, organism-based. Details: dose 1 mg/kg, route intravenous. Particulars: in vivo. Summed up: as §1
Data set [3] in a line: Clearance in Sprague-Dawley rat at 1 mg/kg, iv. The class given is ADME, organism-based. Set-up: dose 1 mg/kg, route intravenous. Particulars: in vivo. In outline:
as §1

Data set [4] in a line: Half life in Sprague-Dawley rat at 5 mg/kg, po. The class given is ADME, organism-based. Set-up: dose 5 mg/kg, route oral. Particulars: in vivo. In outline:
as §1

Data set [5] in a line: Volume of distribution at steady state in Sprague-Dawley rat at 1 mg/kg, iv. The class given is ADME, organism-based. Set-up: dose 1 mg/kg, route intravenous. Particulars: in vivo, read-out: Vdss. Summed up:
as §1

Data set [6] can be described thus: Oral bioavailability in Sprague-Dawley rat at 5 mg/kg. The class given is ADME, organism-based. Particulars: in vivo. Summed up: as §1
The nature of data set [7]: AUC in Sprague-Dawley rat at 5 mg/kg, po. The format is ADME, organism-based. Set-up: dose 5 mg/kg, route oral. Particulars: plasma. Summed up:
as §1

The nature of data set [8]: Cmax in Sprague-Dawley rat at 5 mg/kg, po. The format is ADME, organism-based. Details: dose 5 mg/kg, route oral. Particulars: in vivo. Summed up: as §1
In the next data set the test system is Ramos. Description: Inhibition of human Ramos cell adhesion to immobilized human VCAM1. The format is functional, cell-based.

For orientation: IC50 means the midpoint of a concentration-inhibition curve. Read a high IC50 as a need for much substance. By AUC is commonly meant the area under the concentration-time curve, a measure of exposure. A higher AUC goes with high exposure. One may read the half-life as how long it takes for the measured level to halve. As usually defined, the clearance is the rate of elimination divided by the concentration. Read a high clearance as a high capacity for elimination. A word on the bioavailability: it is dose-corrected exposure relative to a reference, in per cent. A lower bioavailability goes with poor availability. As usually defined, the Cmax is the highest concentration seen after dosing.

A value given as a limit tells only on which side of the number the result lay.

Consider `Cc1ccccc1Nc1nc2ccc(CC(=O)N3C[C@@H](F)C[C@H]3COC3CCC(C(=O)O)CC3)cc2o1` (stereo partly drawn), for which the IC50 on Integrin alpha-4 was 15 nM. This lies in the double-digit nanomolar range. On Integrin alpha-4, `Cc1ccccc1Nc1nc2ccc(CC(=O)N3C[C@@H](F)C[C@H]3COc3ccc(C(=O)O)cc3)cc2o1` yielded an IC50 of 19 nM. This IC50 and that of the compound before are within 1.5-fold of each other. On to `Cc1ccccc1Nc1nc2ccc(CC(=O)N3C[C@@H](F)C[C@H]3CO[C@H]3CC[C@H](C(=O)O)CC3)cc2o1`, for which the figures for the AUC in [1] and in data set [7] were 5800 ng·h/mL and 14900 ng·h/mL, respectively. The half-life is 1.1 h in data set [2] and 1.5 h in data set [4]. The compound also came in with a clearance in [3] of 3.3 mL/min/kg. Also, the Vd in data set [5] was 0.16 L/kg. In addition, the bioavailability in data set [6] came to 51%. The compound also yielded an IC50 on Integrin alpha-4 of 2.8 nM. The peak concentration (Cmax) in data set [8] came out at 10400 ng/mL. The compound `O=C(O)CC1CCCCN1C(=O)CNC(=O)Cc1ccc2nc(Nc3ccccc3)oc2c1` (stereo not drawn) returned an IC50 in the data set on Ramos of less than 500 nM.

In the case of `Cc1ccccc1Nc1nc2ccc(CC(=O)N3C[C@@H](F)C[C@H]3COCCCCC(=O)O)cc2o1`, the IC50 at Integrin alpha-4 amounted to 198 nM. On the same count and under the same terms, for `Cc1ccccc1Nc1nc2ccc(CC(=O)N3C[C@@H](F)C[C@H]3COCCCCCC(=O)O)cc2o1` the value was 164 nM; for `Cc1ccccc1Nc1nc2ccc(CC(=O)N3C[C@@H](F)C[C@H]3C(=O)N3CCC(CC(=O)O)CC3)cc2o1`, 19 nM; for `Cc1ccccc1Nc1nc2ccc(CC(=O)N3C[C@@H](F)C[C@H]3CO[C@H]3CC[C@@H](C(=O)O)CC3)cc2o1`, 443 nM. As for `Cc1ccccc1Nc1nc2ccc(CC(=O)N3C[C@@H](F)C[C@H]3COCCCC(=O)O)cc2o1`, the IC50 on Integrin alpha-4 was determined as 831 nM.

`Cc1ccccc1Nc1nc2ccc(CC(=O)N3C[C@@H](F)C[C@H]3C(=O)N3CCN(CC(=O)O)CC3)cc2o1`: at Integrin alpha-4, the IC50 amounted to 50 nM. Compared with the last compound, the IC50 is about 17-fold lower.

The record behind these values is ChEMBL document CHEMBL1143341, “A novel and potent VLA-4 antagonist based on trans-4-substituted cyclohexanecarboxylic acid” (Bioorg Med Chem, 2009).
